Test results: ChEMBL document CHEMBL3259782, “Synthesis and biological evaluation of chalcones as potential antileishmanial agents” (Eur J Med Chem, 2014)

Assays:
Leishmania donovani [1] = experiment: Antipromastigote activity against Leishmania donovani MHOM/IN/80/Dd8 expressing luciferase firefly reporter gene at 25 uM after 96 hrs by luminescence assay; settings: MHOM/IN/80/Dd8, 96 h
Leishmania donovani [2] = experiment: Antiamastigote activity against amastigote stage of Leishmania donovani MHOM/IN/80/Dd8 expressing luciferase firefly reporter gene infected in mouse J774A1 cells after 72 hrs by luminescence assay; type: functional, organism-based; settings: MHOM/IN/80/Dd8, J774.A1, 72 h
Summary of the method: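 J-774A.1 macrophages were seeded at 4 x 10^4/mL in RPMI-1640 with 10% heat-inactivated FCS at 37 °C, 5% CO2. After 24 h they were infected with stationary-phase luciferase-expressing promastigotes at 4 x 10^5/mL. Uninternalized parasites were washed off after 24 h. Compounds were tested at 7 dilutions from 40 µM for 72 h. Luminescence was read with Steady Glo. IC50 came from four-parameter Hill fitting, averaged over at least duplicates.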

[3] = (§1) Selectivity index, ratio of CC50 for African green monkey Vero cells to IC50 for promastigote stage of Leishmania donovani MHOM/IN/80/Dd8; type: functional; settings: in the assay text read “amastigote stage” for “promastigote stage”
Summary of the method: (§2)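 SI was calculated as Vero CC50 (MTT, 72 h) divided by IC50 against intracellular amastigotes in J-774A.1 cells (luciferase luminescence, 72 h).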

[4] = Cytotoxicity against African green monkey Vero cells assessed as cell viability after 72 hrs by MTT assay; type: cell-based; settings: chlorocebus sabaeus
Summary of the method: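 Vero cells at 1 x 10^5/mL were exposed to 7 concentrations from 400 µM at 37 °C in CO2 for 72 h. MTT (5 mg/mL in PBS) was then added for 2 h at 37°C. Formazan was dissolved in DMSO and absorbance read at 540 nm. CC50 was estimated and averaged over at least duplicates.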

Leishmania donovani [5] = experiment: Antileishmanial activity against Leishmania donovani MHOM/IN/80/Dd8 infected in golden hamster assessed as inhibition of amastigotes multiplication at 100 mg/kg, ip for 5 days treatment started 15 days after infection measured on day 7; type: functional; settings: MHOM/IN/80/Dd8, ip, route intraperitoneal
Summary of the method: (§3)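 Golden hamsters of both sexes were infected intracardially with 1 x 10^7 amastigotes. A pre-treatment splenic biopsy was taken after 15 days, and only animals with +1 grade infection (5-10 amastigotes/100 spleen cell nuclei) were used, five per compound. Dosing began 2 days after that biopsy and ran on consecutive days. Splenic biopsy on day 7 after the last dose was Giemsa-stained. PI = 100-[(ANAT x 100)/(INAT x TIUC)].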

Leishmania donovani [6] = experiment: Antileishmanial activity against Leishmania donovani MHOM/IN/80/Dd8 infected in golden hamster assessed as inhibition of amastigotes multiplication at 50 mg/kg, ip for 10 days treatment started 15 days after infection measured on day 7; type: functional; settings: MHOM/IN/80/Dd8, ip, route intraperitoneal
Summary of the method: as §3

Leishmania donovani [7] = experiment: Antileishmanial activity against Leishmania donovani MHOM/IN/80/Dd8 infected in golden hamster assessed as inhibition of amastigotes multiplication at 50 mg/kg, ip for 5 days treatment started 15 days after infection measured on day 7; type: functional; settings: MHOM/IN/80/Dd8, ip, route intraperitoneal
Summary of the method: as §3

Leishmania donovani [8] = experiment: Antileishmanial activity against Leishmania donovani MHOM/IN/80/Dd8 infected in golden hamster assessed as inhibition of amastigotes multiplication at 30 mg/kg, po for 5 days treatment started 15 days after infection measured on day 7; type: functional
Summary of the method: as §3

Vero = experiment: as §1; type: functional; settings: in the assay text read “amastigote stage” for “promastigote stage”
Summary of the method: as §2

Leishmania donovani [9] = experiment: Antileishmanial activity against Leishmania donovani MHOM/IN/80/Dd8 infected in golden hamster assessed as inhibition of amastigotes multiplication at 40 mg/kg, ip for 5 days treatment started 15 days after infection measured on day 7; type: functional, organism-based; design: dose 40 mg/kg
Summary of the method: as §3

Compound | inhibition at 25 µM (Leishmania donovani [1]) | IC50 (Leishmania donovani [2]) | Ratio CC50/IC50 [3] | CC50 at 72 h [4] | further results
CC1(C)C=Cc2c(ccc(C(=O)/C=C/c3cnc4ccccc4c3)c2O)O1 | 62.2% | – | – | – | –
O=C(/C=C/c1ccc(OCCN2CCCCC2)cc1)c1ccc(OCCN2CCCCC2)cc1 | 99.9% | > 20 µM | – | – | –
CC1(C)C=Cc2c(ccc(C(=O)/C=C/c3ccc(Br)cc3)c2O)O1 | 100% | > 20 µM | – | – | –
CC1(C)C=Cc2c(ccc(C(=O)/C=C/c3ccc(Cl)cc3)c2O)O1 | 99.9% | 17.9 µM | 5.1 | 92.2 µM | –
CC1(C)C=Cc2c(ccc(C(=O)/C=C/c3ccc(Cl)cc3Cl)c2O)O1 | 99.9% | 9.7 µM | 13.5 | 131 µM | –
CC1(C)C=Cc2c(ccc(C(=O)/C=C/c3ccc(OCCN4CCCC4)cc3)c2O)O1 | 100% | > 20 µM | – | – | –
CCN(CC)CCOc1ccc(/C=C/C(=O)c2ccc3c(c2O)C=CC(C)(C)O3)cc1 | 100% | 14.9 µM | 22.9 | 341 µM | –
CC1(C)C=Cc2c(ccc(C(=O)/C=C/c3ccc([N+](=O)[O-])cc3)c2O)O1 | 97.4% | 5.2 µM | 20.4 | 106 µM | –
CC1(C)C=Cc2c(ccc(C(=O)/C=C/c3ccc(F)c(F)c3)c2O)O1 | 99.9% | 17 µM | 8.6 | 146 µM | –
CC1(C)C=Cc2c(ccc(C(=O)/C=C/c3ccc(OCCN4CCCCC4)cc3)c2O)O1 | 100% | 17.7 µM | >22.6 | > 400 µM | –
CC1(C)C=Cc2c(ccc(C(=O)/C=C/c3ccc(OCCN4CCCC4)cc3)c2OCCN2CCCC2)O1 | 99.9% | 2.5 µM | 103.2 | 258 µM | –
COc1ccc(/C=C/C(=O)c2ccc(OC/C=C(\C)CCC=C(C)C)cc2)cc1 | 93% | 3.1 µM | 47.2 | 146 µM | inhibition in vivo at 100 mg/kg (Leishmania donovani [5]): 75.9%; inhibition in vivo at 50 mg/kg (Leishmania donovani [6]): 83.3%
CCOc1ccc(/C=C/C(=O)c2ccc(OCCN3CCCCC3)cc2)cc1 | 99.9% | > 20 µM | – | – | –
CC1(C)C=Cc2c(ccc(C(=O)/C=C/c3ccc(C#N)cc3)c2O)O1 | 99.6% | 8.2 µM | 9.8 | 80.2 µM | –
CCOc1ccc(/C=C/C(=O)c2ccc3c(c2O)C=CC(C)(C)O3)cc1 | 88.9% | 5.1 µM | 42.1 | 215 µM | –
CCN(CC)CCOc1ccc(/C=C/C(=O)c2ccc3c(c2OCCN(CC)CC)C=CC(C)(C)O3)cc1 | 100% | 2 µM | 162.5 | 325 µM | inhibition in vivo at 50 mg/kg (Leishmania donovani [7]): 48.5%
CN(C)c1ccc(/C=C/C(=O)c2ccc(OCCN3CCCCC3)cc2)cc1 | 99.9% | 9.3 µM | 27 | 251 µM | –
COc1ccc(/C=C/C(=O)c2ccc3c(c2O)C=CC(C)(C)O3)cc1OC | 98.2% | 11.9 µM | 22.4 | 267 µM | –
CC1(C)C=Cc2c(ccc(C(=O)/C=C/c3cc(C=O)ccc3O)c2O)O1 | 94.5% | > 20 µM | – | – | –

Compound | inhibition at 25 µM (Leishmania donovani [1]) | IC50 (Leishmania donovani [2]) | Ratio CC50/IC50 [3] | CC50 at 72 h [4] | further results
CC1(C)C=Cc2c(ccc(C(=O)/C=C/c3ccccn3)c2O)O1 | 99.9% | 2 µM | 10.2 | 20.5 µM | –
Cc1ccc2nc(Cl)c(/C=C/C(=O)c3ccc4c(c3O)C=CC(C)(C)O4)cc2c1 | 99.8% | 5.3 µM | 75.3 | 399 µM | –
CCOc1cc(/C=C/C(=O)c2ccc3c(c2O)C=CC(C)(C)O3)ccc1F | 99.9% | 12.1 µM | 15.3 | 185 µM | –
CC1(C)C=Cc2c(ccc(C(=O)/C=C/c3ccc(O)cc3)c2O)O1 | 70.2% | > 20 µM | – | – | –
CN(C)c1ccc(/C=C/C(=O)c2ccc3c(c2O)C=CC(C)(C)O3)cc1 | 97.1% | 19.8 µM | >20.2 | > 400 µM | –
CC1(C)C=Cc2c(ccc(C(=O)/C=C/c3cc4ccccc4nc3Cl)c2O)O1 | 100% | 12.1 µM | 21.2 | 257 µM | –
CC(=O)Nc1ccc(/C=C/C(=O)c2ccc3c(c2O)C=CC(C)(C)O3)cc1 | 98.7% | 6.1 µM | 45.6 | 278 µM | –
CC1(C)C=Cc2c(ccc(C(=O)/C=C/c3ccc(Cl)c(Cl)c3)c2O)O1 | 99.9% | 13.9 µM | 10.2 | 142 µM | –
CC(C)=CCC/C(C)=C/CC/C(C)=C/COc1ccc(C(=O)/C=C/c2ccc(N(C)C)cc2)cc1 | 76.1% | > 20 µM | – | – | –
CC1(C)C=Cc2c(ccc(C(=O)/C=C/c3cccnc3)c2O)O1 | 100% | 22.2 µM | 0.4 | 8.6 µM | –
CCCCCCCCCCCCCCCCOP(=O)([O-])OCC[N+](C)(C)C [MILTEFOSINE] | 100% | – | 6.2 | – | inhibition in vivo at 30 mg/kg (Leishmania donovani [8]): 98.5%
CC1(C)C=Cc2c(ccc(C(=O)/C=C/c3ccc(F)cc3)c2O)O1 | 99% | 16.7 µM | 9.5 | 158 µM | –
CC1(C)C=Cc2c(ccc(C(=O)/C=C/c3ccc(OCCN4CCCCC4)cc3)c2OCCN2CCCCC2)O1 | 100% | 2.8 µM | 30.9 | 86.5 µM | –
CC1(C)C=Cc2c(ccc(C(=O)/C=C/c3ccc4ccoc4c3)c2O)O1 | 91.2% | > 20 µM | – | – | –
CC(C)=CCOc1ccc(C(=O)/C=C/c2ccc(N(C)C)cc2)cc1 | 84.2% | 4.1 µM | >97.6 | > 400 µM | –
CC(C)=CCC/C(C)=C/COc1ccc(C(=O)/C=C/c2ccc(OCCN3CCCC3)cc2)cc1 | 100% | – | – | – | –
CC(C)=CCC/C(C)=C/COc1ccc(C(=O)/C=C/c2ccc(O)cc2)cc1 | 95.2% | 9.3 µM | 1.4 | 12.9 µM | –
sodium stibogluconate | – | – | – | – | Ratio CC50/IC50 (Vero): > 8; inhibition (Leishmania donovani [9]): 89.5%
